Reference: ChEMBL document CHEMBL1144697, “9-cyano-1-azapaullone (cazpaullone), a glycogen synthase kinase-3 (GSK-3) inhibitor activating pancreatic beta cell protection and replication” (J Med Chem, 2008)
Activity calls are given as the source filed them. No cut-off for these calls is given here.

Key:
[1] = target: Glycogen synthase kinase-3 (Homo sapiens, UniProt P49840+P49841); assay: Inhibition of GSK3alpha/beta in pig brain; parameters: species or system Sus scrofa; conditions: target entry is the homologue from another species
[2] = target: Cyclin-dependent kinase 5/CDK5 activator 1 (Homo sapiens, UniProt Q00535); assay: Inhibition of recombinant CDK5/p25 expressed in Escherichia coli
Cyclin-dependent kinase 5/CDK5 activator 1, sequence (Q00535 whole entry): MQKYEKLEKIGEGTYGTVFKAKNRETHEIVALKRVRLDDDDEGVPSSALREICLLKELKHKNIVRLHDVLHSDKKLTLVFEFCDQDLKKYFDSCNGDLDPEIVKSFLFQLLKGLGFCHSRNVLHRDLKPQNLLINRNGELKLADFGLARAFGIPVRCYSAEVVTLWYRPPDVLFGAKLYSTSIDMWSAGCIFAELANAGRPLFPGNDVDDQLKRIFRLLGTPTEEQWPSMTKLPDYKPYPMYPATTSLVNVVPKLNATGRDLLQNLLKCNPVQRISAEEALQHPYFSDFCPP
Cyclin-dependent kinase 5/CDK5 activator 1, sequence (Q15078 whole entry, further chain): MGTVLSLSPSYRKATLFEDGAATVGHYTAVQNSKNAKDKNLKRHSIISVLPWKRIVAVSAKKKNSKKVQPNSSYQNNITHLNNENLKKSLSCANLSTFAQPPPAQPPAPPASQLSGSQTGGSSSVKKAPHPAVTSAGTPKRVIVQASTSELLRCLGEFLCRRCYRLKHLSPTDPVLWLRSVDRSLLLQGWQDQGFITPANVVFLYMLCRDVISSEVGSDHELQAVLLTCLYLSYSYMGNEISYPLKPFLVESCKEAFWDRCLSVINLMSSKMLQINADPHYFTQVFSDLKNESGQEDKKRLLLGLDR

[3] = Inhibition of starfish CDK1/cyclin B; parameters: species or system Asteroidea
Summary of the method: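 Kinase inhibition assays at 15 µM final ATP, run in triplicate.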

SH-SY5Y = assay: Inhibition of GSK3 in human SHSY5Y cells assessed as beta-casein phosphorylation level in presence of MG132; format: cell-based; conditions: in the assay text read “beta-catenin” for “beta-casein”
Summary of the method: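 Nearly confluent SH-SY5Y cells in DMEM with 10% FCS were co-treated with compound across a concentration range plus 2 µM MG132, DMSO ≤1% final. Phospho-β-catenin (Ser33/Ser37/Thr41) measured by ELISA and expressed as % of cells given MG132 alone (100%).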

INS-1E [4] = assay: Protection against glucose and palmitate-induced toxicity in rat INS-1E cells after 24 hrs; format: functional, cell-based
Summary of the method: (§1)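 INS-1E cells treated with compound over a concentration range, with or without 0.3 mM BSA-coupled palmitate plus 25 mM glucose for 24 h. Viability/metabolic activity measured as an indirect readout of mitochondrial energy production. At least four wells per point; representative of ≥3 independent studies.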

INS-1E [5] = assay: Inhibition of glucose and palmitate-induced apoptosis in rat INS-1E cells by DNA fragmentation assay; format: functional, cell-based
Summary of the method: (§2)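 INS-1E cells preincubated 1 h with compound (µM), then exposed to toxic high glucose/palmitate for 24 h. Apoptosis read as cytosolic DNA fragments or caspase activity, as fold change versus untreated control ± SD. At least four wells per point; Student's t test against glucose/palmitate alone.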

INS-1E [6] = assay: Inhibition of glucose and palmitate-induced apoptosis in rat INS-1E cells by caspase activity assay; format: functional, cell-based; summary of the method: as §2
INS-1E [7] = assay: Stimulation of rat INS-1E cell replication assessed as BrdU incorporation; format: functional, cell-based
Summary of the method: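 INS-1E cells exposed to compound at various concentrations for 24 h. Replication measured as BrdU incorporation, given as fold increase versus untreated cells ± SD. At least four wells per point, two independent studies, Student's t test.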

[8] = Activation of Pax4 RNA expression in rat INS-1E cells at 10 uM after 4 hrs relative to control; format: functional, cell-based
Summary of the method: (§3)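 Compound added to INS-1E cells for 4 h or 24 h. Pax4 and cyclophilin B transcripts quantified by qRT-PCR. Reported as fold change versus vehicle-treated control, with the control level set to 1. Mean of triplicates ± SD.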

[9] = Activation of Pax4 RNA expression in rat INS-1E cells at 10 uM after 24 hrs relative to control; format: functional, cell-based; summary of the method: as §3
[10] = Activation of cyclophilin B gene expression in rat INS-1E cells at 10 uM after 4 hrs relative to control; format: functional, cell-based; summary of the method: as §3
[11] = Activation of cyclophilin B gene expression in rat INS-1E cells at 10 uM after 24 hrs relative to control; format: functional, cell-based; summary of the method: as §3
[12] = Activation of Pax4 RNA expression in rat beta cells at 2 uM after 4 hrs relative to control; format: functional, cell-based; conditions: Pancreatic beta cell
Summary of the method: (§4)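 Primary rat islets exposed to compound for 4 h. Pax4 and cyclophilin B expression measured by qRT-PCR as fold change versus vehicle-treated control (set to 1). Triplicates, mean ± SD.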

[13] = Activation of cyclophilin B gene expression in rat beta cells at 2 uM after 4 hrs relative to control; format: functional, cell-based; conditions: Pancreatic beta cell; summary of the method: as §4
INS-1E [14] = assay: Protection against glucose and palmitate-induced toxicity in rat INS-1E cells at 0.3 uM after 24 hrs; format: functional, cell-based; summary of the method: as §1
INS-1E [15] = assay: Protection against glucose and palmitate-induced toxicity in rat INS-1E cells at 2 uM after 24 hrs; format: functional, cell-based; summary of the method: as §1
INS-1E [16] = assay: Suppression of metabolic activity in rat INS-1E cells at 1 uM; format: functional, cell-based; summary of the method: as §1
[17] = Inhibition of glucose and palmitate-induced apoptosis in rat INS-1E cells at 2 uM by DNA fragmentation assay; format: functional; parameters: scale not given: the % may be the effect or the level left; summary of the method: as §2
[18] = Inhibition of glucose and palmitate-induced apoptosis in rat INS-1E cells at 2 uM by caspase activity assay; format: functional; parameters: scale not given: the % may be the effect or the level left; summary of the method: as §2
Pancreatic beta cell [19] = assay: Stimulation of rat primary beta cell replication at 0.5 uM; format: functional
Summary of the method: (§5)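 Isolated rat islets incubated with compound for 72 h, then disaggregated and spotted onto slides. Cells double-immunostained for C-peptide and Ki-67. Replication scored as % Ki-67+ among C-peptide+ cells, compared with untreated islets.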

Pancreatic beta cell [20] = assay: Stimulation of rat primary beta cell replication at 2 uM; format: functional; summary of the method: as §5
[21] = Activation of Pax4 RNA expression in rat INS-1E cells at 1 uM after 4 hrs relative to control; format: functional, cell-based; summary of the method: as §3
[22] = Activation of Pax4 RNA expression in rat INS-1E cells at 1 uM after 24 hrs relative to control; format: functional, cell-based; summary of the method: as §3
[23] = Activation of cyclophilin B gene expression in rat INS-1E cells at 1 uM after 4 hrs relative to control; format: functional, cell-based; summary of the method: as §3
[24] = Activation of cyclophilin B gene expression in rat INS-1E cells at 1 uM after 24 hrs relative to control; format: functional, cell-based; summary of the method: as §3
Pancreatic beta cell [25] = assay: Stimulation of rat primary beta cell replication at 5 uM; format: functional; summary of the method: as §5

| Compound | IC50 [1] [µM] | IC50 [2] [µM] | IC50 [3] [µM] | other results |
| --- | --- | --- | --- | --- |
| O=C1Cc2c([nH]c3ccc(C(F)(F)F)cc23)-c2cnccc2N1 | 0.013 | 0.12 | 0.19 |  |
| N#Cc1ccc2c(c1)-c1[nH]c3ccc(C#N)cc3c1CC(=O)N2 | 0.028 | 0.73 | 0.12 |  |
| O=C1Cc2c(n(Cc3ccccc3)c3ccccc23)-c2cnccc2N1 | 0.41 | > 10 | > 10 |  |
| CCn1c2c(c3ccccc31)CC(=O)Nc1ccncc1-2 | 0.8 | > 10 | 3.8 |  |
| O=C1Cc2c([nH]c3ccc(Br)cc23)-c2ccccc2N1 [KENPAULLONE] |  |  |  | Activity (SH-SY5Y): Dose-dependent effect |
| O=C1Cc2c(n(Cc3ccccc3)c3ccccc23)-c2ncccc2N1 | 2.1 | > 10 | > 10 |  |
| O=C1Cc2c(oc3ccc(Cl)cc23)-c2ccccc2N1 | > 10 | > 10 | > 10 |  |
| O=C1Cc2c([nH]c3ccc(Br)cc23)-c2ncccc2N1 [AZAKENPAULLONE] |  |  | 2 |  |
| O=C1Nc2cc(Br)ccc2/C1=C1/Nc2ccccc2/C1=N\O |  |  |  | Fold change [21]: 1.02; Fold change [22]: 0.81; Fold change [23]: 1.04; Fold change [24]: 1.2 |
| CCn1c2c(c3ccccc31)CC(=O)Nc1cccnc1-2 | 13 | > 10 | > 10 |  |
| Cc1cnc(-c2cnc(NCCNc3ccc(C#N)cn3)nc2-c2ccc(Cl)cc2Cl)[nH]1 [LADUVIGLUSIB] |  |  |  | Activity (Pancreatic beta cell [25]): 2.5; Fold change [8]: 0.78; Fold change [9]: 0.76; Fold change [10]: 1.31; Fold change [11]: 1.12 |
| O=C1Cc2c(oc3ccccc23)-c2ccccc2N1 | > 10 | > 10 | > 10 |  |
| O=C1Cc2c(oc3ccc(Br)cc23)-c2ccccc2N1 | > 10 | > 10 | > 10 |  |
| O=C1Cc2c(n(-c3ccccc3)c3ccccc23)-c2ncccc2N1 | > 10 | > 10 | > 10 |  |
| Cn1c2c(c3ccccc31)CC(=O)Nc1ccncc1-2 | 0.4 | > 10 | 8 |  |

The next lines start with results.

| IC50 [1] [µM] | IC50 [2] [µM] | Compound | IC50 [3] [µM] | other results |
| --- | --- | --- | --- | --- |
| 0.8 | 9 | O=C1Cc2c([nH]c3ccccc23)-c2ncccc2N1 | 7 |  |
| 0.008 | 10 | O=C1Cc2c([nH]c3ccc(C(F)(F)F)cc23)-c2ncccc2N1 | 1.65 | Activity (SH-SY5Y): Dose-dependent effect; Activity (INS-1E [4]): Active; Activity (INS-1E [5]): Active; Activity (INS-1E [6]): Active; Activity (INS-1E [7]): Dose-dependent effect; Fold change [8]: 0.72; Fold change [9]: 0.61; Fold change [10]: 1.2; Fold change [11]: 1.3 |
| 0.063 | > 10 | O=C1Cc2c([nH]c3ccc(Cl)cc23)-c2ncccc2N1 | > 10 |  |
| 0.41 | > 10 | O=C1Cc2c(n3c4c(cccc24)CC3)-c2ncccc2N1 | > 10 |  |
| 0.021 | 0.032 | N#Cc1ccc2[nH]c3c(c2c1)CC(=O)Nc1ccncc1-3 | 0.031 |  |
| 0.13 | > 10 | Cc1ccc2[nH]c3c(c2c1)CC(=O)Nc1cccnc1-3 | 8 |  |
| 0.008 | 0.3 | N#Cc1ccc2[nH]c3c(c2c1)CC(=O)Nc1cccnc1-3 [CAZPAULLONE] | 0.5 | Fold change [12]: 2.4; Fold change [13]: 0.73; Activity (SH-SY5Y): Dose-dependent effect; Activity (INS-1E [4]): Active; Activity (INS-1E [14]): Active; Activity (INS-1E [15]): Active; Activity (INS-1E [16]): Active; Activity (INS-1E [5]): Active; Activity (INS-1E [6]): Active; Activity [17]: >50%; Activity [18]: >50%; Activity (INS-1E [7]): Dose-dependent effect; Activity (Pancreatic beta cell [19]): 2.5; Activity (Pancreatic beta cell [20]): inactive; Fold change [21]: 4.87; Fold change [22]: 0.56; Fold change [23]: 1.11; Fold change [24]: 1.42 |
| 0.052 | 0.18 | O=C1Cc2c([nH]c3ccc(Br)cc23)-c2cnccc2N1 | 0.11 |  |
| 3.8 | 10 | N#Cc1ccc2[nH]c3c(c2c1)CC(=O)Nc1ccc(Br)nc1-3 |  |  |
| 0.08 | 3 | O=C1Cc2c([nH]c3ccc(F)cc23)-c2ncccc2N1 | 4.5 | Activity (INS-1E [4]): Active; Activity (INS-1E [5]): Active; Activity (INS-1E [6]): Active; Activity (INS-1E [7]): Dose-dependent effect; Fold change [8]: 0.97; Fold change [9]: 0.45; Fold change [10]: 1.14; Fold change [11]: 0.97 |
| 100 | 30 | O=C1Cc2c([nH]c3ccc(C(=O)O)cc23)-c2ncccc2N1 | 2.2 |  |
| 0.8 | 4 | COc1ccc2[nH]c3c(c2c1)CC(=O)Nc1cccnc1-3 | 2 |  |
| 0.12 | 2 | N#Cc1cc(I)c2[nH]c3c(c2c1)CC(=O)Nc1cccnc1-3 | 0.41 |  |
| 1.4 | 5 | O=C1Cc2c([nH]c3ccc(O)cc23)-c2ncccc2N1 | 4 |  |
| 1.8 | > 10 | O=C1Cc2c([nH]c3c(F)cc(F)cc23)-c2ncccc2N1 | > 10 |  |
| 0.8 | 100 | O=C1Cc2c([nH]c3cc(Cl)cc(Cl)c23)-c2ncccc2N1 | > 30 |  |
| 0.051 | 0.26 | O=C1Cc2c([nH]c3ccc(F)cc23)-c2cnccc2N1 | 1.2 |  |
| 0.018 | 0.21 | O=C1Cc2c([nH]c3ccc(Cl)cc23)-c2cnccc2N1 | 0.12 |  |
| 1 | 3 | Cn1c2c(c3ccccc31)CC(=O)Nc1cccnc1-2 | > 10 |  |
| 0.39 | 0.4 | COc1ccc2[nH]c3c(c2c1)CC(=O)Nc1ccncc1-3 | 0.2 |  |
| 0.025 | 6 | O=C1Cc2c([nH]c3ccc(I)cc23)-c2ncccc2N1 | 1 | Activity (INS-1E [4]): Active |
